Test results as given in ChEMBL document CHEMBL4152256, “Structure-activity relationship of new antimalarial 1-aryl-3-susbtituted propanol derivatives: Synthesis, preliminary toxicity profiling, parasite life cycle stage studies, target exploration, and targeted delivery” (Eur J Med Chem, 2018).
Activity calls are given as the source filed them. The rule behind the calls is not given here.

Columns and labels:
[1] = Selectivity index, ratio of CC50 for human primary hepatocytes to IC50 for Plasmodium falciparum FCR-3 sporozoites infected in human primary hepatocytes; type: toxicity, cell-based; conditions: read-out: Ratio CC50/IC50
Summary of the method: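 Primary human hepatocytes were plated at 8 × 10^4 per well on collagen and infected with P. falciparum sporozoites (2.5 × 10^4 per well). Compounds were given at infection from 10 µg/mL plus seven dilutions, refreshed every 24 h, for 8 days. EEFs were read by Hsp70 immunostaining. […] Two independent experiments were run.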

Plasmodium falciparum [2] = assay: Antiplasmodial activity against multidrug-resistant Plasmodium falciparum FCR-3 by [3H]-hypoxanthine incorporation assay; type: functional, organism-based, FCR-3/Gambia
Summary of the method: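 Blood-stage P. falciparum 3D7 and FCR-3 were tested by a modified [3H]-hypoxanthine incorporation assay. Chloroquine was the reference in all runs.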

Plasmodium falciparum [3] = assay: Antiplasmodial activity against Plasmodium falciparum FCR-3 sporozoites infected in human primary hepatocytes treated simultaneously with infection by DAPI staining based HCS analysis; type: functional, organism-based, FCR-3/Gambia; conditions: Plasmodium falciparum, FCR-3/Gambia; read-out: IC50
[4] = Cytotoxicity against human HepG2A16 cells by MTT assay; type: cell-based
Summary of the method: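 MTT viability assay on HepG2-A16 cells, giving CC50 values.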

[5] = Selectivity index, ratio of GI50 for African green monkey vero cells to IC50 for multidrug-resistant Plasmodium falciparum FCR-3; type: toxicity; conditions: read-out: Selectivity Index
Plasmodium berghei [6] = assay: Antiplasmodial activity against Plasmodium berghei ANKA infected in Swiss mouse assessed as reduction in parasitemia at 50 mg/kg/day, po for 4 consecutive days by Giemsa staining based assay relative to control; type: functional; set-up: scale not given: the % may be the effect or the level left
Plasmodium berghei [7] = assay: Antiplasmodial activity against Plasmodium berghei ANKA infected in mouse assessed as inhibition of parasitemia at 50 mg/kg/day, po for 4 consecutive days starting from 2 hrs post infection by MSF assay relative to control; type: functional
Summary of the method: (§1)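 Swiss male mice (20 ± 2 g) infected ip with 10^7 P. berghei ANKA parasitized cells (day 0). Five per group dosed orally 2 h after infection and daily on days 0–3. Test compounds at 50 mg/kg/day in water:DMSO; chloroquine diphosphate at 3 mg/kg/day; vehicle controls. Parasitemia measured on day 4 by MSF assay; survival checked daily.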

Plasmodium falciparum [8] = assay: Antiplasmodial activity against multidrug-resistant Plasmodium falciparum C235 after 72 hrs by MSF assay; type: functional, organism-based; conditions: C235, 72 h
Summary of the method: (§2)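 D6 and C235 strains from the Walter Reed Army Institute of Research were tested by the Malaria SYBR Green-I fluorescence assay.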

[9] = Cytotoxicity against human primary hepatocytes after 48 hrs by MTT assay; type: cell-based, Hepatocyte
Summary of the method: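 Primary human hepatocytes seeded at 2 × 10^5/well and grown 24 h at 37 °C, 5% CO2. Compound dilutions added in triplicate for 48 h. MTT (2 mg/mL) added for 4 h, then DMSO for 20 min; absorbance read at 550 nm. Untreated and diluent controls included; CC50 calculated.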

Plasmodium falciparum [10] = assay: Antiplasmodial activity against Plasmodium falciparum D6 after 72 hrs by MSF assay; type: functional, organism-based; conditions: D6, 72 h; summary of the method: as §2
[11] = Selectivity index, ratio of CC50 for human HepG2A16 cells to IC50 for GFP-fused Plasmodium berghei sporozoites infected in human HepG2A16 cells; type: toxicity, cell-based; conditions: read-out: Ratio CC50/IC50
Summary of the method: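 HepG2-A16 cells were grown at 3 × 10^4 per well on collagen and infected with GFP P. berghei sporozoites (5 × 10^3 to 1 × 10^4 per well) from A. stephensi salivary glands. Compounds were added at infection, from 10 µg/mL top plus seven serial dilutions, and refreshed at 3 h and then every 24 h. After 40 h at 37 °C, EEFs were methanol-fixed, anti-Hsp70 immunolabelled and counted by high-content imaging. SI = HepG2 CC50 / liver-stage IC50.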

[12] = Selectivity index, ratio of CC50 for human HepG2A16 cells by MTT assay to IC50 for multidrug-resistant Plasmodium falciparum FCR-3; type: toxicity
Summary of the method: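 HepG2-A16 human hepatoma cells were tested by MTT viability assay to give CC50. Blood-stage activity was measured against the multidrug-resistant P. falciparum FCR-3 strain by [3H]-hypoxanthine incorporation to give IC50. SI = CC50 HepG2 / FCR-3 IC50.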

Plasmodium berghei [13] = assay: Antiplasmodial activity against GFP-fused Plasmodium berghei sporozoites infected in human HepG2A16 cells treated simultaneously with infection by fluorescence microscopic analysis; type: functional, organism-based; conditions: Plasmodium berghei, HepG2A16; read-out: IC50
Summary of the method: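 HepG2-A16 cells (3 × 10^4/well, collagen-coated) infected with PbGFP sporozoites (5 × 10^3 to 1 × 10^4/well) and treated at the same time. Top concentration 10 µg/mL in DMEM, seven serial dilutions. Medium and compound renewed at 3 h and every 24 h. After 40 h at 37 °C: methanol fixation, anti-Plasmodium Hsp70 immunolabeling, Alexa 594 secondary, DAPI; high-content imaging.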

[14] = Drug encapsulation in liposomes assessed as encapsulation efficiency in citrate/phosphate buffered measured after ultracentrifugation using compound addition to preformed liposomes by UV/Vis spectroscopy relative to untreated control; type: physicochemical; conditions: artificial membrane
Summary of the method: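 Compound loaded into DSPC:cholesterol:DSPE-PEG2000-Mal:DOPE-Rho (84.5:10:5:0.5) liposomes using a citrate (pH 4.0)/PBS pH gradient. Drug measured by UV/vis after SDS disruption at each step: citrate liposomes, after buffer exchange to PBS (chloroquine added to preformed liposomes here), and after ultracentrifugation. Encapsulation efficiency = % of drug that is encapsulated out of total drug in the sample.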

Plasmodium berghei [15] = assay: Antiplasmodial activity against Plasmodium berghei ANKA infected in mouse assessed as inhibition of parasitemia at 3 mg/kg/day, po for 4 consecutive days starting from 2 hrs post infection by MSF assay relative to control; type: functional; summary of the method: as §1
Plasmodium berghei [16] = assay: Antiplasmodial activity against Plasmodium berghei ANKA infected in mouse assessed as mouse survival time at 3 mg/kg/day, po for 4 consecutive days starting from 2 hrs post infection by MSF assay; type: functional
Summary of the method: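 Swiss male mice (20 ± 2 g) infected i.p. with 10^7 P. berghei ANKA parasitized cells in 0.1 mL 0.9% saline (day 0). Oral dosing began 2 h post-infection and continued daily on days 0–3, five mice per batch. Test drugs were given at 50 mg/kg/day in water:DMSO and chloroquine diphosphate at 3 mg/kg/day; a vehicle control was included. Survival was checked daily, and parasitemia was read on day 4 by modified MSF assay.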

[17] = (§3) Binding affinity to Plasmodium falciparum GRP94 nucleotide binding domain by SPR analysis
Summary of the method: (§4)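 Purified PfHsp90 and PfGRP94 nucleotide-binding domains were amine-coupled to a CM5 chip (3000 and 7000 RU, respectively), with a blank reference surface. Seven compound concentrations (0.4 nM–1 mM) were injected in triplicate at 30 µL/min, 25 °C, in random order. Running buffer: 10 mM HEPES pH 7.4, 150 mM NaCl, 0.005% P20, 1% DMSO, 2 mM MgCl2. Kd came from double-referenced sensorgrams.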

[18] = target: T1, HSP90 (Plasmodium falciparum 3D7) (UniProt Q8IL32); assay: Binding affinity to Plasmodium falciparum HSP90 nucleotide binding domain at 0.5 mM by SYPRO orange dye based DSF analysis
T1 sequence (whole entry): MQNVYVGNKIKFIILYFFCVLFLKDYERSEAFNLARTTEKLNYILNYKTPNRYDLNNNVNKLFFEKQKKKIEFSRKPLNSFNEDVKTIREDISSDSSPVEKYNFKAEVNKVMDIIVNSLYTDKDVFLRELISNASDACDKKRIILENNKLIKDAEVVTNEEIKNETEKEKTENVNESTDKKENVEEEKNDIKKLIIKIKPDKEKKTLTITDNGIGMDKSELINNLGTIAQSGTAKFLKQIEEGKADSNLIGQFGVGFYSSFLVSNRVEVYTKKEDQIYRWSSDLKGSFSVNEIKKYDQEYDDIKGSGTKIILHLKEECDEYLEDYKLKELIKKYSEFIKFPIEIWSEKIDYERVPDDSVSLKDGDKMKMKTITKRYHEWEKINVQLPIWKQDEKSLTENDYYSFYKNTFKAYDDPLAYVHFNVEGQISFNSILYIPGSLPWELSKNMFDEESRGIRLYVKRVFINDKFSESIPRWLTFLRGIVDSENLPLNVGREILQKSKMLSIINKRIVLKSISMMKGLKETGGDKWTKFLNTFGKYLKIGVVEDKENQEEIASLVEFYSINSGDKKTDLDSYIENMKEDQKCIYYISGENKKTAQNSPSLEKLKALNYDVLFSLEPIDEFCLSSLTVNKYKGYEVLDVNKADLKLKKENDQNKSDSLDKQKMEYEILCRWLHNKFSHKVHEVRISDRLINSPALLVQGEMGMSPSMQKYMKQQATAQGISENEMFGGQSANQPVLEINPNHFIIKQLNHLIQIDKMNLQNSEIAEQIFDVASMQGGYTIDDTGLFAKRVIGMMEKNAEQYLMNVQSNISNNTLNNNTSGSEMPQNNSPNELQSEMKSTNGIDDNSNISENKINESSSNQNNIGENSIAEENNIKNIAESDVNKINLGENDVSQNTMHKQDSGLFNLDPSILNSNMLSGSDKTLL
Summary of the method: (§5)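 Recombinant P. falciparum Hsp90 or GRP94 nucleotide-binding domain (0.05–0.2 mg/mL, optimized per protein) in 25 mM HEPES pH 7.5, 250 mM NaCl. Compound final concentration was 0.5 mM, with SYPRO Orange at 1:1000. Samples were heated from 18 to 90 °C at 1 °C/min. Tm was taken as the Boltzmann-fit inflection point. ΔTm = Tm with ligand minus Tm without, and shifts beyond ±1 °C were counted significant.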

HSP90 = target: T2, HSP90 (Plasmodium falciparum 3D7, UniProt Q8IL32); assay: (§6) Binding affinity to Plasmodium falciparum HSP90 nucleotide binding domain by SPR analysis; summary of the method: as §4
T2 sequence (Q8IL32 whole entry): T1 sequence (whole entry)

Plasmodium falciparum [19] = assay: Binding affinity to Plasmodium falciparum GRP94 nucleotide binding domain at 0.5 mM by SYPRO orange dye based DSF analysis; summary of the method: as §5
Plasmodium berghei [20] = assay: (§7) Antiplasmodial activity against GFP-fused Plasmodium berghei in Anopheles stephensi mosquitoes feeded on blood from infected mouse at 100 mg/kg, ip pretreated for 1.5 hrs followed by blood feeding of mosquito assessed as reduction in number of oocysts in mosquito midgut and measured at 8 days post mosquitoes infection by fluorescence microscopic method relative to control; type: functional; set-up: scale not given: the % may be the effect or the level left
Summary of the method: (§8)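 Mice (two per group) infected ip with 200 µL PbGFP-infected RBCs (3000 parasites/µL); gametocytes checked at day 4. Compound given ip at 100 mg/kg in DMSO 1.5 h before A. stephensi fed 1 h on mice at 1% gametocytaemia. Untreated and DMSO-treated mice as controls. After 8 days, 30 mosquitoes per group dissected; midgut oocysts counted by fluorescence microscopy; inhibition relative to control oocyst numbers (100%).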

Plasmodium falciparum [21] = assay: as §3; summary of the method: as §4
Plasmodium berghei [22] = assay: as §7, with “infection” for “number”, “of” for “of oocysts in”, “mosquito” for “mosquito midgut”; type: functional; set-up: scale not given: the % may be the effect or the level left; summary of the method: as §8
[23] = target: T1, HSP90 (Plasmodium falciparum 3D7); assay: as §6; summary of the method: as §4
[24] = Plasmodium falciparum, FCR-3/Gambia, 3 h

Structure (SMILES): O=[N+]([O-])c1ccc(N2CCC(NCCC(O)c3ccc(F)c4ccccc34)CC2)c(C(F)(F)F)c1 (stereo in doubt; 8)
- selectivity ratio [1]: 7.3
- IC50 (Plasmodium falciparum [2]): 0.15 µM
- IC50 (Plasmodium falciparum [3]): 1.79 µM
- CC50 [4]: 5.7 µM
- selectivity ratio [5]: 37
- Activity (Plasmodium berghei [6]): 98%
- inhibition in vivo at 50 mg/kg/day (Plasmodium berghei [7]): 96.4%
- IC50 (Plasmodium falciparum [8]): 0.13 µM
- CC50 at 48 h [9]: 13.1 µM
- IC50 (Plasmodium falciparum [10]): 0.11 µM
- selectivity ratio [11]: 0.5
- Ratio CC50/IC50 [12]: 38
- IC50 (Plasmodium berghei [13]): 12.1 µM

Structure (SMILES): CCN(CC)CCCC(C)Nc1ccnc2cc(Cl)ccc12.O=P(O)(O)O.O=P(O)(O)O (stereo unspecified) [CHLOROQUINE PHOSPHATE]
- Activity [14]: 95.8%
- inhibition in vivo at 3 mg/kg/day (Plasmodium berghei [15]): 88.5%

Structure (SMILES): COc1cc(NC(C)CCCN)c2ncccc2c1 (stereo unspecified) [PRIMAQUINE]
- selectivity ratio [1]: 135
- IC50 (Plasmodium falciparum [2]; [24]): 1.18 µM
- IC50 (Plasmodium falciparum [3]): 0.4 µM
- CC50 ([4]; HepG2A16 cells): 120 µM
- CC50 at 48 h [9]: 54 µM
- selectivity ratio [11]: 32.9
- IC50 (Plasmodium berghei [13]): 3.65 µM

Structure (SMILES): CCN(CC)CCCC(C)Nc1ccnc2cc(Cl)ccc12 (stereo unspecified) [CHLOROQUINE]
- CC50 ([4]; HepG2A16 cells): 137 µM
- MSD (Plasmodium berghei [16]): 11 days

Structure (SMILES): OC(CN1CCN(Cc2ccccc2)CC1)Cn1c2ccc(Cl)cc2c2cc(Cl)ccc21 (stereo unspecified)
- Kd [17]: 0.017 µM
- Activity [18]: inactive
- Kd (HSP90): 0.027 µM
- Activity (Plasmodium falciparum [19]): inactive

Structure (SMILES): O=[N+]([O-])c1ccc(N2CCC(NCCC(O)c3ccc(F)cc3)CC2)c(C(F)(F)F)c1 (stereo unspecified)
- Activity (Plasmodium berghei [20]): 70%
- selectivity ratio [1]: 11.4
- IC50 (Plasmodium falciparum [2]; [24]): 0.48 µM
- Activity (Plasmodium falciparum [21]): inactive
- IC50 (Plasmodium falciparum [3]): 1.71 µM
- CC50 ([4]; HepG2A16 cells): 10.4 µM
- Activity (Plasmodium berghei [22]): 24%
- Activity [18]: inactive
- CC50 at 48 h [9]: 19.5 µM
- Activity [23]: inactive
- selectivity ratio [11]: 0.6
- selectivity ratio ([12]; HepG2A16 cells, read-out: Ratio CC50/IC50): 22
- IC50 (Plasmodium berghei [13]): 18.2 µM
- Activity (Plasmodium falciparum [19]): inactive

Structure (SMILES): CC(C)NCC(O)Cn1c2ccc(Cl)cc2c2cc(Cl)ccc21 (stereo unspecified)
- Kd [17]: 4480 µM
- Activity [18]: inactive
- Kd (HSP90): 0.007 µM
- Activity (Plasmodium falciparum [19]): inactive
